Laboratory results from ChEMBL document CHEMBL2417356, “Identification of 2,3-disubstituted pyridines as potent, orally active PDE4 inhibitors” (Bioorg Med Chem, 2013).
Calls of active or inactive are those of the source. The rule behind the calls is not given here.

Assays:
Cavia porcellus [1] = organism: Cavia porcellus; experiment: Inhibition of Hartley guinea pig eosinophil PDE4 assessed as cAMP hydrolysis at 100 nM by two-step radioisotope method relative to control
[2] = (§1) Inhibition of Hartley guinea pig eosinophil PDE4 assessed as cAMP hydrolysis by two-step radioisotope method; parameters: species or system Cavia porcellus
Method in brief: (§2)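 PDE4 purified from eosinophils of male Hartley guinea pigs (~500 g) given 5 mg polymyxin B. Activity measured by a modified two-step radioisotope method with [3H]cAMP substrate, quantifying hydrolyzed cAMP. IC50 taken as the concentration giving 50% inhibition of hydrolysis, from concentration–response curves. Three experiments per agent.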

Cavia porcellus [3] = experiment: Bronchodilatory activity in ovalbumin-treated guinea pig at 10 mg/kg, po administered 1 hr prior to ovalbumin challenge relative to vehicle-treated control; assay type: functional
Method in brief: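 Male guinea pigs OVA-sensitized at 3 weeks old, studied 6 weeks later. Anesthetized, tracheally cannulated and ventilated with room air at 60 strokes/min. Air-overflow measured by the Konzett-Rössler method. Bronchospasm induced by i.v. OVA via hind-paw vein. Peak response taken within 10 min of challenge as % of theoretical maximum. Oral dosing 1 h before challenge; % inhibition against vehicle.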

Mus musculus = experiment: Antiinflammatory activity in mouse assessed as inhibition ovalbumin-induced eosinophil infiltration into lung at 10 mg/kg, po administered 30 mins prior to ovalbumin challenge followed by once per day compound administration measured after 2 days relative to vehicle-treated control; assay type: functional
Method in brief: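 Male mice, 5 weeks old, OVA-sensitized. Dosed orally 30 min before intranasal OVA challenge and once daily for the next 2 days. Challenge given 7 days after the last sensitizing OVA injection, under anaesthesia. Bronchoalveolar lavage under pentobarbital 3 days post-challenge. BALF diluted 10-fold in Turk's solution and living infiltrated cells counted. % inhibition calculated against vehicle group.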

Cavia porcellus [4] = organism: Cavia porcellus; experiment: as §1; method in brief: as §2

Row | inhibition (Cavia porcellus [1]) [%] | IC50 [2] [nM] | SMILES | also measured
1 | 60 |  | Brc1cccc(Sc2ncccc2OCCc2cccnc2)c1 | 
2 | 69 |  | Brc1cccc(Sc2ncccc2OCCCc2cccnc2)c1 | 
3 |  | 104 | N#CCCCOc1cccnc1Sc1cccc(Br)c1 | 
4 | 3 |  | Brc1cccc(Sc2ncccc2OCCCCc2ccncc2)c1 | 
5 | 56 |  | Brc1cccc(Sc2ncccc2OCCc2ccncc2)c1 | 
6 | 80 | 34 | Brc1cccc(Sc2ncccc2OCCCc2ccncc2)c1 | Activity (Cavia porcellus [3]): 77%; inhibition in vivo at 10 mg/kg (Mus musculus): 50%
7 |  | 54 | COc1ccc(C2CNC(=O)C2)cc1OC1CCCC1 (centres undefined) [ROLIPRAM] | inhibition in vivo at 10 mg/kg (Mus musculus): 39%
8 | 5 |  | Brc1cccc(Sc2ncccc2OCCCCc2cccnc2)c1 | 
9 |  |  | O=C(c1cccc(Br)c1)c1ccccn1 | inhibition (Cavia porcellus [4]): inactive
10 | 10 |  | Brc1cccc(Sc2ncccc2OCCCc2ccccn2)c1 | 
